Consider 6 compounds from ChEMBL document CHEMBL4382237, “Design, Synthesis, and Biological Evaluation of 2-Nitroimidazopyrazin-one/-es with Antitubercular and Antiparasitic Activity” (J Med Chem, 2018).

As usually defined, the MIC is the least concentration at which growth counts as inhibited. One may read the Papp as a coefficient for how fast a substance crosses the barrier. As a reminder, the CC50 is the concentration that lowers cell viability or growth by half. As a reminder, the solubility (kinetic) is the concentration staying in solution when a stock, usually in DMSO, is diluted into the medium.

One data set relates to Clostridioides difficile. In words: Antibacterial activity against Clostridium difficile 630 ATCC BAA-1382 by broth microdilution assay. Format: functional. The procedure, abridged: (§1)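 Broth microdilution run essentially per an earlier report. MIC taken as the lowest concentration with no visible growth. Replicates typically agreed within one 2-fold dilution. The median MIC is reported, with a range where the median fell between two tested concentrations.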

Data set [1] can be described thus: Metabolic stability in human liver microsomes assessed as parent compound remaining at 3 uM after 2 hrs by LC-MS/MS analysis. Background: Liver microsomes are a subcellular fraction often used to study metabolism.
Data set [2] is described as follows: Metabolic stability in CD-1 mouse liver microsomes assessed as parent compound remaining at 3 uM after 2 hrs by LC-MS/MS analysis.
The nature of data set [3]: Metabolic stability in human plasma assessed as parent compound remaining at 3 uM after 2 hrs by LC-MS/MS analysis.
A short description of data set [4]: Metabolic stability in CD-1 mouse plasma assessed as parent compound remaining at 3 uM after 2 hrs by LC-MS/MS analysis.
Data set [5] in a line: Apparent permeability across apical to basolateral side in human Caco2 cells at 2 uM after 2 hrs by lucifer yellow dye-based LC-MS/MS analysis. Conditions: caco-2, 2 h. (Caco-2 cells form a polarised layer with tight junctions and transporters.)
A short description of data set [6]: Apparent permeability across basolateral to apical side in human Caco2 cells at 2 uM after 2 hrs by lucifer yellow dye-based LC-MS/MS analysis. Conditions: caco-2, 2 h.
The nature of data set [7]: Apparent permeability across apical to basolateral side in human Caco2 cells assessed as mean drug recovery at 2 uM after 2 hrs by lucifer yellow dye-based LC-MS/MS analysis. Conditions: caco-2, 2 h.
Data set [8] is described as follows: Apparent permeability across basolateral to apical side in human Caco2 cells assessed as mean drug recovery at 2 uM after 2 hrs by lucifer yellow dye-based LC-MS/MS analysis. Conditions: Caco-2.
Data set [9] relates to Giardia intestinalis. In words: Antiparasitic activity against Giardia lamblia WB trophozoites after 24 to 48 hrs by CellTiter-Glo luminescent cell viability assay. Particulars: Giardia duodenalis.
The subject of data set [10] is Mycobacterium tuberculosis. The data set is described as follows: Antibacterial activity against non-replicating Mycobacterium tuberculosis H37Rv after 5 days under hypoxic condition by resazurin dye-based fluorescence assay. The data set is classed as functional. Conditions: 120 h. The procedure, abridged:
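Same H37Rv inoculum (OD600 0.001, ~2 x 10^4 CFU/mL) in 7H9S with serially diluted compound. Plates held 5 days at 0.1% oxygen, then resazurin plus Tween-80 added.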
A general note: The colour change of resazurin is a common sign of viable cells or microbes.

Data set [11] relates to Trypanosoma brucei brucei. The data set is described as follows: Antiparasitic activity against bloodstream form of Trypanosoma brucei brucei strain 427 after 48 hrs by resazurin dye-based assay. Format: functional, organism-based. Conditions: for IC50: strain 427, 48 h.
Data set [12] relates to Entamoeba histolytica. In words: Antiparasitic activity against Entamoeba histolytica HM-1:IMSS trophozoites assessed as inhibition of parasitic growth at 50 uM after 24 to 48 hrs by CellTiter-Glo luminescent cell viability assay relative to control. Format: functional. Conditions: read-out: GI. The procedure, abridged: (§2)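 Axenic trophozoites were kept in TYI-S-33 with penicillin (100 U/mL) and streptomycin (100 µg/mL) and harvested in log phase. 5000 parasites per well were exposed to a final 8-point two-fold series of 0.39–50 µM, from 10 mM DMSO stocks. Plates were incubated 24–48 h at 37 °C under anaerobic conditions. ATP luminescence viability was read in triplicate. Percent inhibition is given at the highest concentration tested.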

Data set [13] has as its system Mycobacterium tuberculosis. The data set is described as follows: Antibacterial activity against Mycobacterium tuberculosis H37Rv after 5 days under normoxic condition by resazurin dye-based fluorescence assay. The data set is classed as functional, organism-based. The procedure, abridged:
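H37Rv grown in 7H9/ADC/glycerol/Tyloxapol to mid-exponential phase, diluted to OD600 0.001 (~2 x 10^4 CFU/mL) in 7H9S with serially diluted compound. Incubated 5 days at 37 °C, then resazurin and Tween-80 added. Fluorescence (ex 530/em 590 nm) read after 24 h, normalised to no-drug and no-bacteria wells.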

For data set [14], the system named is Mycobacterium tuberculosis. The data set is described as follows: Antibacterial activity against non-replicating Mycobacterium tuberculosis H37Rv assessed as inhibition of bacterial growth at 0.06 to 16 ug/ml after 5 days under hypoxic condition by resazurin dye-based fluorescence assay relative to control. Format: functional. Conditions: at 0.06 to 16 µg/mL.

For the next data set, the system named is Staphylococcus aureus. The data set is described as follows: Antibacterial activity against methicillin-resistant Staphylococcus aureus ATCC […] by broth microdilution assay. Format: functional.
In the next data set the test system is Escherichia coli. The data set is described as follows: Antibacterial activity against Escherichia coli ATCC 25922 by broth microdilution assay. Format: functional. The procedure, abridged: as §1
Another data set concerns Klebsiella pneumoniae. The data set is described as follows: Antibacterial activity against Klebsiella pneumoniae 700603 by broth microdilution assay. The data set is classed as functional. The procedure, abridged:
as §1

The subject of the next data set is Acinetobacter baumannii. In words: Antibacterial activity against Acinetobacter baumannii ATCC 19606 by broth microdilution assay. Conditions: ATCC 19606 = CIP 70.34 = JCM 6841. The data set is classed as functional. The procedure, abridged:
as §1

The next data set deals with Pseudomonas aeruginosa. In words: Antibacterial activity against Pseudomonas aeruginosa ATCC 27853 by broth microdilution assay. Format: functional. The procedure, abridged:
as §1

A further data set has as its system Candida albicans. In words: Antifungal activity against Candida albicans ATCC 90028 by broth microdilution assay. Format: functional. The procedure, abridged: as §1
The test system of another data set is Cryptococcus neoformans. The data set is described as follows: Antifungal activity against Cryptococcus neoformans H99 ATCC […] broth microdilution assay. Format: functional. Particulars: var. grubii H99 ATCC 208821. Summed up:
as §1

The next data set has as its system HEK293. In words: Cytotoxicity against HEK293 cells after 24 hrs by resazurin dye-based fluorescence assay. Format: cell-based. Conditions: human, hek293, 24 h. The procedure, abridged: (§3)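 HEK293 (3000/well) and HepG2 (5000/well) were grown 24 h in DMEM with 10% FBS at 37 °C, 5% CO2. Cells were then exposed 24 h to a dilution series up to 100 µM (0.5% DMSO). 5 µM resazurin was added for 2 h, read at ex 560/em 590. 1% Triton X-100 served as lysis control. CC50 was derived from the curves.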

The next data set deals with HepG2. The data set is described as follows: Cytotoxicity against human HepG2 cells after 24 hrs by resazurin dye-based fluorescence assay. Format: cell-based. Conditions: hepg2, 24 h. Summed up:
as §3

Data set [15] is described as follows: physchem. Particulars: water.
Data set [16] can be described thus: physchem. Conditions: PBS, pH 7.4.
Data set [17] deals with Entamoeba histolytica. The data set is described as follows: Antiparasitic activity against Entamoeba histolytica HM-1:IMSS trophozoites after 24 to 48 hrs by CellTiter-Glo luminescent cell viability assay. The data set is classed as functional, organism-based. The procedure, abridged:
as §2

Data set [18] concerns Giardia intestinalis. In words: Antiparasitic activity against Giardia lamblia WB trophozoites after 24 to 48 hrs by CellTiter-Glo luminescent cell viability assay. Particulars: Giardia duodenalis.

In brackets after ≈: the same amount, converted by molar mass. Activity calls are given as the source filed them. No cut-off for these calls is given here. A value given as a limit tells only on which side of the number the result lay.

In the data set with Clostridioides difficile, `O=c1c2nc([N+](=O)[O-])cn2ccn1Cc1cccc(OC(F)(F)F)c1` returned an MIC above 64 µg/mL. Also, the Stability is above 99% in [1], above 99% in [2], above 99% in data set [3] and 97% in data set [4]. Moreover, the Papp in data set [5] and in data set [6] was 24 ×10⁻⁶ cm/s in each case. Also, the Drug recovery in data set [7] was 88%. Besides, the recovery at 2 h, 2 µM in data set [8] turned out to be 99%.
For the compound `CC(=O)OCCOc1nc(C)cn2cc([N+](=O)[O-])nc12`, the IC50 with Giardia intestinalis [9] is 21 µM; in the data set with Giardia intestinalis [9] (read-out: pIC50 (converted)) it was 20 µM; in data set [11] (read-out: IC50), above 40 µM; in data set [11] (read-out: pIC50 (converted)) it was above 39.8 µM. The MIC in [10] is above 32 µg/mL. Further, the inhibition of growth at 50 µM in the data set on Entamoeba histolytica [12] worked out at 42%.
For the compound `C[C@H]1O[C@@H](O[C@H]2[C@@H](O)C[C@H](O[C@H]3[C@@H](O)C[C@H](O[C@H]4CC[C@@]5(C)[C@H](CC[C@@H]6[C@@H]5C[C@@H](O)[C@]5(C)[C@@H](C7=CC(=O)OC7)CC[C@]65O)C4)O[C@@H]3C)O[C@@H]2C)C[C@H](O)[C@@H]1O` [DIGOXIN], in data set [7], the Drug recovery is on record as below 72%. The recovery at 2 h, 2 µM in data set [8] was found to be 88%.
For `O=c1c2nc([N+](=O)[O-])cn2ccn1Cc1cccc(C(F)(F)F)c1`, the IC50 in the data set on Giardia intestinalis [9] was 7.1 µM; in the data set with Giardia intestinalis [9] (read-out: pIC50 (converted)), 7.94 µM; in [11] (read-out: IC50) it was 5.3 µM; in [11] (read-out: pIC50 (converted)), 5.01 µM. In addition, the minimal inhibitory concentration (MIC) was 0.06 µg/mL (≈ 0.177 µM) in data set [13]; above 32 µg/mL against Staphylococcus aureus; above 32 µg/mL against Escherichia coli; above 32 µg/mL with Klebsiella pneumoniae; above 32 µg/mL with Acinetobacter baumannii; above 32 µg/mL against Pseudomonas aeruginosa. The MIC against Candida albicans and in the data set on Cryptococcus neoformans was above 32 µg/mL in each case. Besides, the “growth inhibition (GI)” value in data set [14] is on record as 70 - 90%. In addition, the CC50 with HEK293 and with HepG2 was above 100 µM throughout. For the same compound, the solubility (kinetic) at 24 h, 200 µM in the data set “physchem [15]” and in “physchem [16]” was below 5 µM throughout.
As to `O=[N+]([O-])c1cn2c(n1)OC[C@@H](OCc1ccc(OC(F)(F)F)cc1)C2` [PRETOMANID], the values for the apparent permeability coefficient (Papp) in data set [5] and in data set [6] were 29 ×10⁻⁶ cm/s and 22 ×10⁻⁶ cm/s, respectively. Moreover, in data set [7], the Drug recovery was 81%. Besides, in [8], the recovery at 2 h, 2 µM was 101%.
On to `O=c1c2nccn2ccn1Cc1ccccc1`, for which the outcome (in the data set on Entamoeba histolytica [17]; in [11]; with Giardia intestinalis [18]) was inactive.
